The text below walks through data of ChEMBL document CHEMBL1240415, “Design, synthesis and antimicrobial activities of some new quinoline derivatives carrying 1,2,3-triazole moiety” (2010).

By MIC is commonly meant the lowest concentration that inhibits growth of the organism. A low value points to a more susceptible organism.

≈ marks a conversion by molar mass, not a printed value.

Assay type in all cases: functional
Assay [1] relates to Escherichia coli. In words: Antibacterial activity against Escherichia coli ATTC 25922 after 3 to 4 days by serial plate dilution method. To be noted: for MIC: Escherichia coli, ATTC 25922. In short, it runs like this: (§1)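 Serial dilutions in Mueller-Hinton broth in tubes, pH adjusted to 5.0 with phosphate buffer. Inoculated with a standardized bacterial suspension and incubated 16–18 h at 37 °C. MIC is the lowest concentration with no visible growth, tested over 6.25–100 µg/mL. Zones come from an agar well diffusion assay: compounds in DMSO are added to wells in seeded agar, DMSO control, triplicate plates, 37 °C for 3–4 days, inhibition zone diameter in mm.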

The subject of assay [2] is Staphylococcus aureus. In words: Antibacterial activity against Staphylococcus aureus ATTC 25923 after 3 to 4 days by serial plate dilution method. To be noted: for MIC: Staphylococcus aureus, ATTC 25923. An outline of the steps: as §1
Assay [3] relates to Pseudomonas aeruginosa. Kind of assay: Antibacterial activity against Pseudomonas aeruginosa ATCC 27853 after 3 to 4 days by serial plate dilution method. To be noted: for MIC: Pseudomonas aeruginosa, ATCC 27853. An outline of the steps: as §1
Assay [4] has as its system Trichophyton mentagrophytes. In words: Antifungal activity against recultured Trichophyton mentagrophytes after 3 to 4 days by serial plate dilution method. To be noted: for MIC: Trichophyton mentagrophytes. In short, it runs like this: (§2)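 Sabouraud agar made from peptone, glucose and agar in water, pH 5.7. Fungal spores suspended in normal saline and used to lawn the plates, which were dried 1 h at 37 °C. Wells punched and compounds added in DMSO, with a DMSO solvent control. Triplicate plates held at 37 °C for 3–4 days. Read-out is inhibition zone diameter.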

The test system of assay [5] is Aspergillus flavus. Kind of assay: Antifungal activity against Aspergillus flavus NCIM 524 after 3 to 4 days by serial plate dilution method. To be noted: for MIC: Aspergillus flavus, NCIM 524. In short, it runs like this:
as §2

The subject of assay [6] is Klebsiella pneumoniae. In words: Antibacterial activity against recultured Klebsiella pneumoniae after 3 to 4 days by serial plate dilution method. To be noted: for MIC: Klebsiella pneumoniae. An outline of the steps: as §1
The subject of assay [7] is Talaromyces marneffei. Kind of assay: Antifungal activity against recultured Penicillium marneffei after 3 to 4 days by serial plate dilution method. To be noted: for MIC: Talaromyces marneffei. In short, it runs like this:
as §2

The subject of assay [8] is Aspergillus fumigatus. In words: Antifungal activity against Aspergillus fumigatus NCIM 902 after 3 to 4 days by serial plate dilution method. To be noted: for MIC: Aspergillus fumigatus, NCIM 902. In short, it runs like this: as §2
Assay [9] relates to Streptococcus pyogenes. In words: Antibacterial activity against Streptococcus pyogenes after 3 to 4 days by serial plate dilution method. To be noted: for MIC: Streptococcus pyogenes. In short, it runs like this:
as §1

Assay [10] has as its system Candida albicans. Kind of assay: Antifungal activity against Candida albicans after 3 to 4 days by serial plate dilution method. To be noted: for MIC: Candida albicans. An outline of the steps:
as §2

Regarding `CCN1CCN(Cc2cn(-c3cc(C)nc4ccc(OC)cc34)nn2)CC1`, the “diameter of the inhibition zone (DIZ)” value in assay [1] turned out to be 18 mm; in assay [2] it was 18 mm; in assay [3], 12 mm; in assay [4] it was 12 mm; in [5] it was 16 mm; in assay [6], 16 mm. Moreover, the “diameter of the inhibition zone (DIZ)” value in assay [7] worked out at 18 mm; in assay [8], 14 mm; in [9], 12 mm; in assay [10], 12 mm. The MIC in assay [1], in [2], in assay [3], in assay [4], in [5] and in [6] was 6.25 µg/mL (≈ 17.1 µM) throughout. For the same compound, the MIC in assay [7], in assay [8], in [9] and in [10] was 6.25 µg/mL (≈ 17.1 µM) in each case.
Take `COc1ccc2nc(C)cc(-n3cc(CN4CCN(C(C)=O)CC4)nn3)c2c1`: the “diameter of the inhibition zone (DIZ)” value in assay [1] is 18 mm; in [2], 20 mm; in assay [3] it was 14 mm; in assay [4], 14 mm; in assay [5], 14 mm; in [6], 12 mm. For the same compound, the “diameter of the inhibition zone (DIZ)” value in [7] stood at 16 mm; in [8] it was 16 mm; in assay [9], 16 mm; in [10] it was 10 mm. The MIC in [1], in assay [2], in [3], in assay [4], in assay [5] and in [6] was 6.25 µg/mL (≈ 16.4 µM) throughout. Further, the MIC in assay [7], in assay [8], in assay [9] and in [10] was 6.25 µg/mL (≈ 16.4 µM) in each case.
Consider `COc1ccc2nc(C)cc(-n3cc(CN4CCN(C5CCCCC5)CC4)nn3)c2c1`, for which the “diameter of the inhibition zone (DIZ)” value in assay [1] is recorded as 10 mm; in assay [2], 10 mm; in [3], 10 mm; in assay [4], less than 10 mm; in [5] it was less than 10 mm; in assay [6], 10 mm. Further, the “diameter of the inhibition zone (DIZ)” value is recorded as less than 10 mm in [7], less than 10 mm in [8], 10 mm in assay [9] and less than 10 mm in assay [10]. Moreover, the MIC in [1] is 12.5 µg/mL (≈ 29.7 µM); in assay [2] it was 12.5 µg/mL (≈ 29.7 µM); in [3], 12.5 µg/mL (≈ 29.7 µM); in [4], 50 µg/mL (≈ 119 µM); in [5], 50 µg/mL (≈ 119 µM); in assay [6], 12.5 µg/mL (≈ 29.7 µM). Besides, the MIC is 50 µg/mL (≈ 119 µM) in assay [7], 50 µg/mL (≈ 119 µM) in assay [8], 12.5 µg/mL (≈ 29.7 µM) in [9] and 50 µg/mL (≈ 119 µM) in assay [10].
As for `COc1ccc2nc(C)cc(-n3cc(CN4CCN(c5ccccc5F)CC4)nn3)c2c1`, the “diameter of the inhibition zone (DIZ)” value in assay [1], in [2], in [3], in assay [4], in [5] and in [6] was 10 mm throughout. Moreover, the “diameter of the inhibition zone (DIZ)” value in assay [7] came out at 12 mm; in [8] it was 12 mm; in assay [9], 14 mm; in assay [10], 10 mm. Further, the MIC was 12.5 µg/mL (≈ 28.9 µM) in assay [1]; 12.5 µg/mL (≈ 28.9 µM) in assay [2]; 6.25 µg/mL (≈ 14.5 µM) in assay [3]; 6.25 µg/mL (≈ 14.5 µM) in assay [4]; 6.25 µg/mL (≈ 14.5 µM) in assay [5]; 6.25 µg/mL (≈ 14.5 µM) in assay [6]. Further, the MIC in [7], in assay [8], in assay [9] and in assay [10] was 6.25 µg/mL (≈ 14.5 µM) each time.
